The values that follow come from ChEMBL document CHEMBL3098047, “Design, synthesis and structure-activity relationships of substituted oxazole-benzamide antibacterial inhibitors of FtsZ” (Bioorg Med Chem Lett, 2014).

As a reminder, the half-life is how long it takes for the measured level to halve. As usually defined, the Vd is a proportionality between amount in the body and measured concentration, not a real space. Low values mean little distribution into tissue, high ones wide distribution into tissue. As a reminder, the clearance is a measure of how efficiently the substance is removed, as volume per time. A lower clearance goes with inefficient removal. What is called AUC is the area under the concentration-time curve, a measure of exposure. Low values mean less exposure, high ones more exposure.

In brackets after ≈: the same amount, converted by molar mass.

A short description of series [1]: Half life in Balb/c mouse at 3 mg/kg, iv by LC-MS/MS analysis. In kind it is ADME, organism-based. Also on record: dose 3 mg/kg, route intravenous. Particulars: in vivo.
Series [2] deals with Staphylococcus aureus. Put plainly: Antibacterial activity against Staphylococcus aureus ATCC 29213 by broth microdilution method. In kind it is functional. Put shortly:
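Broth microdilution MIC per CLSI guidelines against S. aureus ATCC 29213; MIC in µg/mL.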
On the technique in general: Dilution methods test growth across graded concentrations, often in twofold steps.

The nature of series [3]: Kinetic solubility of the compound in PBS buffer at pH 7.4 after 24 hrs by turbidimetric method. In kind it is physicochemical. Particulars: read-out: Kinetic_solubility. In a few lines:
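Turbidimetric: doubling dilutions in DMSO diluted twenty-fold into PBS pH 7.4, equilibrated 24 h at room temperature, absorbance read at 620 nm. Value is highest concentration with no measurable precipitate.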

Series [4] is described as follows: Volume of distribution in Balb/c mouse at 3 mg/kg, iv by LC-MS/MS analysis. In kind it is ADME, organism-based. Also on record: dose 3 mg/kg, route intravenous. The conditions noted are these: in vivo.
Series [5] in a line: Half life in mouse microsomes at 10 uM by LC-MS/MS analysis. The series is classed as ADME, Microsome. In a few lines: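 Mouse microsomes at 1 mg/mL protein, compound 10 μM, 0.1% v/v DMSO final; started with 1 mM NADPH, stopped with DMSO at 0, 10, 30, 60 min. Acetonitrile extraction, centrifugation, LC-MS of supernatant; half-life in min.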
The nature of series [6]: Half life in CD-1 mouse hepatocytes at 10 uM by LC-MS/MS analysis. The series is classed as ADME, cell-based, Hepatocyte. In a few lines: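 Cryopreserved CD-1 mouse hepatocytes (5×10^4 cells), compound 10 μM in duplicate, 0.5% v/v DMSO final; stopped with DMSO at seven time points up to 120 min. Acetonitrile extraction, centrifugation, LC-MS of supernatant; half-life in min.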

The test system of series [7] is Staphylococcus aureus. Put plainly: Antibacterial activity against Staphylococcus aureus harboring FtsZ G196A mutant by broth microdilution method. In kind it is functional. In a few lines:
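S. aureus ATCC 29213 derivative with G196A substitution in FtsZ; MIC by broth microdilution following CLSI guidelines; reported in µg/mL.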

Series [8] in a line: Clearance in Balb/c mouse at 3 mg/kg, iv by LC-MS/MS analysis. The conditions noted are these: in vivo. The series is classed as ADME, organism-based. Also on record: dose 3 mg/kg, route intravenous.
For series [9], the target named is T1, Cell division protein FtsZ (Staphylococcus aureus) (UniProt P0A031).
T1 sequence (whole entry): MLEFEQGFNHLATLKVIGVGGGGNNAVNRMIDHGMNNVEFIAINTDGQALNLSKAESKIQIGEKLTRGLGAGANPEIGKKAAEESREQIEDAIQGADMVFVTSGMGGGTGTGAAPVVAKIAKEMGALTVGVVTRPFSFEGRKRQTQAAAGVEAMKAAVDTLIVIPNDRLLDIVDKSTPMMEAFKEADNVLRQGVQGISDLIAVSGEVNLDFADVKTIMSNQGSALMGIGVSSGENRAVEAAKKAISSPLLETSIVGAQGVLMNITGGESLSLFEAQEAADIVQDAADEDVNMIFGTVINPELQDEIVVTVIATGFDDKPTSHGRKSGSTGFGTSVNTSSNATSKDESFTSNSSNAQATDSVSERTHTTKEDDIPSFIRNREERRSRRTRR
Put plainly: Inhibition of Staphylococcus aureus ATCC 29213 FtsZ-mediated cell division phenotype. Put shortly:
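S. aureus ATCC 29213 cell division inhibition assay run alongside MIC testing; value is the lowest concentration at which an inhibition of cell division phenotype was seen (µg/mL).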

Series [10] can be described thus: Initial plasma concentration in Balb/c mouse at 3 mg/kg, iv by LC-MS/MS analysis. The series is classed as ADME, organism-based. Also on record: dose 3 mg/kg, route intravenous.
Series [11] is described as follows: AUC in Balb/c mouse at 3 mg/kg, iv by LC-MS/MS analysis. In kind it is ADME, organism-based. Details: dose 3 mg/kg, route intravenous. The conditions noted are these: plasma.
Series [12] in a line: Metabolic stability in mouse plasma assessed as compound remaining at 10 uM after 24 hrs by LC-MS/MS analysis. The series is classed as ADME, cell-free. The conditions noted are these: read-out: Stability. Put shortly:
(§1)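 Compound at 10 μM in PBS pH 7.4 or neat mouse plasma, 5% v/v DMSO final, incubated 24 h at 37 °C. Samples extracted with acetonitrile and centrifuged; supernatant analysed by LC-MS; reported as % remaining.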

A short description of series [13]: Chemical stability of the compound in PBS buffer assessed as compound remaining at 10 uM at pH 7.4 after 24 hrs by LC-MS/MS analysis. The series is classed as physicochemical. The conditions noted are these: read-out: Stability. In a few lines:
as §1

In series [1], `NC(=O)c1c(F)ccc(OC(CO)c2nc(-c3ccc(C(F)(F)F)cc3)c(Br)o2)c1F` (racemic) showed a half-life of 2.12 h. The values for the MIC in series [2], in series [7] and in series [9] were 0.25 µg/mL (≈ 0.493 µM), 8 µg/mL (≈ 15.8 µM) and 0.5 µg/mL (≈ 0.986 µM), respectively. The solubility kinetic at 24 h in series [3] was 100 µg/mL (≈ 197 µM). In addition, the Vd in series [4] was 1.3 L/kg. Moreover, the half-life at 10 µM in [5] was over 2 h; in [6], 1.19 h. The same molecule registered a clearance in series [8] of 7 mL/min/kg. Moreover, the C0 in series [10] turned out to be 4200 ng/mL. Further, the AUC in [11] was determined as 6700 ng·h/mL. Besides, the remaining at 24 h, 10 µM is 100% in series [12] and 102% in [13].

The molecule `CCc1oc(COc2ccc(F)c(C(N)=O)c2F)nc1-c1ccc(OC)cc1` gave a half-life in series [1] of 0.167 h. For the same molecule, the values for the MIC in [2], in [7] and in [9] were 0.12 µg/mL (≈ 0.309 µM), over 64 µg/mL and 0.12 µg/mL (≈ 0.309 µM), respectively. Besides, the distribution volume (Vd) in [4] stood at 4.3 L/kg. The half-life at 10 µM in series [5] worked out at 1.19 h; in [6], 0.39 h. The same molecule returned a clearance in series [8] of 319 mL/min/kg. In series [10], this molecule displayed a C0 of 1100 ng/mL. The AUC in series [11] worked out at 200 ng·h/mL. The remaining at 24 h, 10 µM in series [12] was 100%; in series [13], 97%.

Turning to `CCCc1oc(COc2ccc(F)c(C(N)=O)c2F)nc1-c1ccc(Cl)cc1`, the half-life in series [1] came to 0.417 h. For the same molecule, the results for the MIC in series [2] and in series [9] were 0.03 µg/mL (≈ 0.0737 µM) and 0.015 µg/mL (≈ 0.0369 µM), respectively. The molecule also had a Vd in series [4] of 5 L/kg. For the same molecule, the half-life at 10 µM in [5] came to 1.14 h; in series [6], 0.298 h. Also, the clearance in series [8] turned out to be 137 mL/min/kg. Also, the C0 in series [10] was 1200 ng/mL. Besides, the AUC in series [11] is 400 ng·h/mL. Also, the remaining at 24 h, 10 µM in [12] amounted to 101%; in series [13], 98%.

In turn, `CC(Oc1ccc(F)c(C(N)=O)c1F)c1nc(-c2ccc(OC(F)(F)F)cc2)c(Br)o1` (racemic) returned a half-life in series [1] of 0.883 h. Besides, the MIC in [2] and in series [9] was 0.12 µg/mL (≈ 0.237 µM) each time. Also, the Vd in [4] came out at 2.7 L/kg. Moreover, the half-life at 10 µM in series [5] was over 2 h; in series [6], 1.69 h. For the same molecule, the clearance in series [8] was found to be 36 mL/min/kg. In addition, the C0 in series [10] amounted to 2500 ng/mL. This molecule also displayed an AUC in series [11] of 1400 ng·h/mL. In addition, the remaining at 24 h, 10 µM in series [12] amounted to 104%; in series [13] it was 96%.

As to `CC(Oc1ccc(F)c(C(N)=O)c1F)c1nc(-c2ccc(C(F)(F)F)cc2)c(Br)o1` (racemic), in series [1], the half-life stood at 1.05 h. Moreover, the MIC in series [2] and in series [9] was 0.06 µg/mL (≈ 0.122 µM) throughout. The Vd in [4] was 2 L/kg. Besides, the clearance in series [8] stood at 22 mL/min/kg. Besides, the C0 in series [10] came out at 2000 ng/mL. This molecule returned an AUC in [11] of 2200 ng·h/mL.
